Activity calls are given as the source filed them. No cut-off for these calls is given here.

Data set [1] concerns the target T1, Proteasome subunit beta type-8 (Homo sapiens) (UniProt P28062).
T1 sequence (whole entry): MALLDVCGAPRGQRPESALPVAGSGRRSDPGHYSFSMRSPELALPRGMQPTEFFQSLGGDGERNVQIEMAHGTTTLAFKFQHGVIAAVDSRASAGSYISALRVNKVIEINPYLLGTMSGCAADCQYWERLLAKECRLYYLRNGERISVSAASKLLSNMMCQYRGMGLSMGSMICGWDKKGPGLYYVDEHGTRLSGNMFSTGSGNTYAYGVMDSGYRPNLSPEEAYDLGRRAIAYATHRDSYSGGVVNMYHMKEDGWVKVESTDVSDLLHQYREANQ
Kind of data set: (§1) Inhibition of immunoproteasome-20S subunit beta5i in human PBMC assessed as substrate hydrolysis using suc-LLVY-AMC as substrate measured for 120 mins by fluorescence analysis.

In data set [2] the target is T2, Proteasome subunit beta type-8 (Homo sapiens, UniProt P28062).
T2 sequence (P28062 whole entry): T1 sequence (whole entry)
Described as §1.

For data set [3], the target named is T1, Proteasome subunit beta type-8 (Homo sapiens). The data set is described as follows: Ratio of Kinact to Ki for immunoproteasome-20S subunit beta5i in human PBMC using suc-LLVY-AMC as substrate measured for 120 mins by fluorescence analysis. Put shortly:
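Progress curves of hu i-20S suc-LLVY-AMC hydrolysis recorded at several inhibitor concentrations. kobs for each curve fitted to equation I. kobs plotted against inhibitor concentration and fitted hyperbolically (two-step mechanism) to give kinact/KI.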

Data set [4] is filed under the species Homo sapiens. Kind of data set: Inhibition of constitutive proteasome 20S subunit beta5c in human RBC assessed as substrate hydrolysis using suc-LLVY-AMC as substrate measured for 120 mins by fluorescence analysis.
In data set [5] the target is T1, Proteasome subunit beta type-8 (Homo sapiens). Kind of data set: Inhibition of immunoproteasome-20S subunit beta5i in human PBMC assessed as substrate hydrolysis using suc-LLVY-AMC as substrate by fluorescence analysis. Particulars: TDE = time-dependent effect. Put shortly: (§2)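 Purified human i-20S preincubated with inhibitor for 15 min before suc-LLVY-AMC was added; inhibitor ranged from 9.8 nM to 100 μM. AMC fluorescence release read. IC50 from the concentration–response; where β2i/β1i inhibition exceeded 80% at 100 μM, IC50 was also determined.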

The species entered for data set [6] is Homo sapiens. The data set is described as follows: Ratio of Kinact/Ki for immunoproteasome-20S subunit beta5i in human PBMC to Kinact/Ki for constitutive proteasome 20S subunit beta5c in human RBC.
Data set [7] has as its target T2, Proteasome subunit beta type-8. Kind of data set: Inhibition of immunoproteasome-20S subunit beta5i in human PBMC assessed as substrate hydrolysis using suc-LLVY-AMC as substrate preincubated for 15 mins prior to substrate challenge measured for 120 mins by fluorescence analysis. Put shortly:
as §2

Data set [8] in a line: Half life of the compound in RPMI medium at 75 uM by UPLC/MS analysis. The format is physicochemical. Put shortly: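 Stability measured in tissue culture medium; reported as t1/2 in minutes.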
In data set [9] the target is T1, Proteasome subunit beta type-8 (Homo sapiens). The data set is described as follows: Inhibition of immunoproteasome 20S subunit beta5i in human Karpas 1106p cell extract at 1 uM. Put shortly:
(§3)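 Cell-free extracts of Karpas 1106p cells incubated with inhibitor at various concentrations. β5i activity in the lysate then measured; reported as percent inhibition at each concentration.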

Data set [10] has the same target. The data set is described as follows: Inhibition of immunoproteasome 20S subunit beta5i in human Karpas 1106p cell extract at 10 uM. The method, boiled down: as §3
For data set [11] the target is unchanged. Kind of data set: Inhibition of immunoproteasome 20S subunit beta5i in human Karpas 1106p cell extract at 100 uM. The method, boiled down: as §3
Data set [12] has as its target 26S proteasome. The data set is described as follows: Inhibition of chymotrypsin-like activity of 26S proteasome in intact human Karpas 1106p cells assessed as substrate hydrolysis using Suc-LLVY-(D)-aminoluciferin as substrate after 3 hrs by cell-based Proteasome-Glo assay. Put shortly: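 Intact Karpas 1106p cells, a human lymphoma line that expresses i-20S constitutively without IFN-γ or TNF-α stimulation. 26S proteasome activity read by cell-based Proteasome-Glo luminescence over a range of inhibitor concentrations. EC50 derived from the dose–response.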

Data set [13] concerns the target T1, Proteasome subunit beta type-8 (Homo sapiens). Kind of data set: Inhibition of immunoproteasome 20S subunit beta5i in human Karpas 1106p cells assessed as accumulation of polyubiquitinylated proteins at 2.5 to 25 uM after 4 hrs by western blot analysis. The format is cell-based. The method, boiled down: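 Karpas 1106p cells treated with inhibitor at the indicated concentrations for 4 h at 37 °C. Polyubiquitinated proteins then detected by Western blot.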
A general note: Immunoblotting shows a protein as a band on a membrane.

Data set [14] has the same target. To be noted: 1 nM.
For data set [15] the target is unchanged. To be noted: 10 to 100 nM.

The Ki is the dissociation constant of the complex between target and ligand, obtained from inhibition or displacement. Broadly, the inhibition is the percentage by which the read-out fell short of the control. Consider `CC(=O)N[C@@H](Cc1ccccc1)C(=O)Nc1ccc(-c2nsc(=O)o2)cc1`, for which the Kinact in data set [1] amounted to 0.0001 s⁻¹. In addition, the Ki in [2] came out at 520 nM. Further, the Ratio in data set [3] worked out at 193 M⁻¹ s⁻¹; in data set [4], 0.13 M⁻¹ s⁻¹; in data set [6], 1490. The inhibition entry in [5] is “tde”.

In the case of `O=c1oc(-c2ccccn2)ns1`, the Kinact in [1] was 0.00025 s⁻¹. Besides, the inhibition constant (Ki) in data set [2] was determined as 2000 nM. Also, the values for the Ratio in [3], in data set [4] and in data set [6] were 129 M⁻¹ s⁻¹, 0.2 M⁻¹ s⁻¹ and 645, respectively.

`CC(C)(C)OC(=O)Nc1ccc(-c2nsc(=O)o2)cc1`: in [1], the Kinact worked out at 0.00037 s⁻¹. The Ki in [2] came out at 1100 nM. Besides, the Ratio came to 341 M⁻¹ s⁻¹ in data set [3], 2.4 M⁻¹ s⁻¹ in [4] and 142 in data set [6].

As to `O=c1oc(-c2ccccc2)ns1`, the Kinact in data set [1] stood at 0.00093 s⁻¹. In addition, in data set [2], the Ki came to 7900 nM. In addition, the Ratio in [3] worked out at 118 M⁻¹ s⁻¹; in data set [4], 14.8 M⁻¹ s⁻¹; in data set [6] it was 8. Besides, in data set [5], the inhibition result was “tde”.

As for `O=c1oc(-c2cccc(CN3CCOCC3)c2)ns1`, the Kinact in data set [1] is 0.00026 s⁻¹. In data set [2], the inhibition constant (Ki) amounted to 1200 nM. Moreover, the Ratio in data set [3] was 214 M⁻¹ s⁻¹; in data set [4], 2.3 M⁻¹ s⁻¹; in data set [6], 93. In addition, the inhibition result in [5] is “tde”.

On to `CC(=O)N[C@H](Cc1ccccc1)C(=O)Nc1cccc(-c2nsc(=O)o2)c1`, for which the Ratio was 6.6 M⁻¹ s⁻¹ in data set [3], 0.34 M⁻¹ s⁻¹ in [4] and 19 in [6].

For orientation: IC50 means the concentration that gives 50% inhibition. `Cc1sc(-c2nsc(=O)o2)cc1[N+](=O)[O-]`: the concentration for half-maximal inhibition (IC50) in data set [7] stood at 220 nM. Besides, the Kinact in data set [1] worked out at 0.00077 s⁻¹. In data set [2], the Ki worked out at 760 nM. In addition, the Ratio stood at 1010 M⁻¹ s⁻¹ in data set [3], 10.1 M⁻¹ s⁻¹ in data set [4] and 100 in data set [6].

As for `O=c1oc(-c2cccc(F)c2)ns1`, the Ratio amounted to 20 M⁻¹ s⁻¹ in [3], 13.2 M⁻¹ s⁻¹ in data set [4] and 1.5 in data set [6].

With `O=c1oc(-c2ccc3[nH]ccc3c2)ns1`, the Kinact in data set [1] worked out at 0.00026 s⁻¹. In addition, in data set [2], the Ki was 1100 nM. The results for the Ratio in [3], in [4] and in data set [6] were 225 M⁻¹ s⁻¹, 0.13 M⁻¹ s⁻¹ and 1730, respectively. Also, the inhibition entry in data set [5] is “tde”.

On to `O=c1oc(-c2ccc(-c3ccccc3)cc2)ns1`, for which the Kinact in [1] worked out at 0.00154 s⁻¹. For the same molecule, in data set [2], the Ki was found to be 1400 nM. The Ratio in [3] came to 1090 M⁻¹ s⁻¹; in data set [4] it was 0.23 M⁻¹ s⁻¹; in data set [6] it was 4750.

For the molecule `O=c1oc(-c2cccc(-c3ccccc3)c2)ns1`, the Kinact in data set [1] came to 0.001 s⁻¹. For the same molecule, in data set [2], the inhibition constant Ki came out at 6000 nM. The Ratio in data set [3] was found to be 168 M⁻¹ s⁻¹; in data set [4], 0.4 M⁻¹ s⁻¹; in [6] it was 420. Moreover, in data set [5], the inhibition entry was “tde”.

For orientation: half-life means how long it takes for the measured level to halve. In general, EC50 refers to the concentration giving half of the maximal effect. With `CC(=O)Nc1cccc(-c2nsc(=O)o2)c1`, the figures for the Ratio in [3], in data set [4] and in [6] were 83 M⁻¹ s⁻¹, 3.2 M⁻¹ s⁻¹ and 26, respectively. Also, the half-life at 75 µM in [8] came out at 1.36 h. The inhibition in data set [9] was 60%; in data set [10] it was over 90%. In addition, the inhibition result in data set [11] and in data set [13] was “Active” in each case. Moreover, the EC50 in data set [12] was determined as 4200 nM.

As to `[N-]=[N+]=Nc1ccc(-c2nsc(=O)o2)cc1`, the Kinact in data set [1] is 0.00092 s⁻¹. The Ki in data set [2] was 3500 nM. Also, the Ratio in [3] amounted to 263 M⁻¹ s⁻¹; in [4] it was 23.7 M⁻¹ s⁻¹; in [6], 11. In addition, the inhibition result in data set [5] was “tde”.

For `CC(=O)N[C@H](Cc1ccccc1)C(=O)Nc1ccc(-c2nsc(=O)o2)cc1`, the Kinact in [1] worked out at 0.00053 s⁻¹. Moreover, the Ki in data set [2] is 3500 nM. Besides, the Ratio was determined as 151 M⁻¹ s⁻¹ in data set [3], 0.7 M⁻¹ s⁻¹ in data set [4] and 215 in [6]. Also, the half-life at 75 µM in [8] came out at 0.878 h. Besides, the inhibition in [9] was 40%; in data set [10], 65%. Besides, the inhibition result in data set [11] and in data set [13] was “Active” in each case. In addition, the concentration for a half-maximal effect (EC50) in [12] was found to be 15400 nM.

Turning to `O=c1oc(-c2cc(O)c(O)c(O)c2)ns1`, in data set [1], the Kinact was 0.00042 s⁻¹. Moreover, the Ki in [2] came to 1700 nM. Moreover, the Ratio came to 239 M⁻¹ s⁻¹ in [3], 1.4 M⁻¹ s⁻¹ in data set [4] and 171 in data set [6]. Also, the inhibition entry in data set [5] was “tde”.

As for `O=c1oc(-c2cccc([N+](=O)[O-])c2)ns1`, the Kinact in data set [1] worked out at 0.00038 s⁻¹. In [2], the Ki amounted to 420 nM. Further, the Ratio in data set [3] was found to be 913 M⁻¹ s⁻¹; in data set [4], 10.3 M⁻¹ s⁻¹; in data set [6] it was 89. For the same molecule, the inhibition result in data set [5] is “tde”.

Turning to `CC(C)C[C@H](NC(=O)[C@H](Cc1ccccc1)NC(=O)c1cnccn1)B(O)O`, the inhibition in data set [14] was 58%; in data set [15], 90%.

For the molecule `O=c1oc(-c2ccccc2C(F)(F)F)ns1`, the Kinact in data set [1] is 0.00033 s⁻¹. Also, the inhibitory constant (Ki) in data set [2] was determined as 1800 nM. In addition, the values for the Ratio in [3], in [4] and in [6] were 187 M⁻¹ s⁻¹, 1.6 M⁻¹ s⁻¹ and 117, respectively. Besides, the inhibition result in data set [5] was “tde”.

The record behind these values is ChEMBL document CHEMBL3259678 (ACS Med Chem Lett, 2014).
